Test [1] can be described thus: Her2 expression decrease, cell viability multiplex – SKBR3 breast tumor cells, AlphaScreen, ATP viability, primary screen (AID 461;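 active means Her2 level under about 52% in both replicate screens, with viability over 70% of control, limit read from the data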;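 on Her2 level: lower value means less Her2 protein in the cells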;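 on viability: percent of carrier control wells set as 100% viability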). The settings on record: SKBR3 Her2 protein level, 18-24 h, measured here: SKBR3 viability, ATP luminescence, at 10 µM. Background: Bead proximity is the source of the signal in Alpha formats.
Test [2] concerns the target Receptor tyrosine-protein kinase erbB-2 (Homo sapiens) (UniProt P04626). The description is as above. The settings on record: 18-24 h, at 10 µM, stronger effect = lower value.
Test [3] is described as follows: reduced viability of SK-BR-3 breast cancer cells – cell-based, 24 h, human, pilot screen (AID 572;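 active means viability at or below 10% of carrier control in both of two separate runs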;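 further: compound exposure lasted between 18 and 24 h rather than exactly 24 h; 100% = carrier-treated control wells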). The settings on record: SK-BR-3 viability, CellTiter-Glo luminescence, at 10 µM, stronger effect = lower value. (Cellular ATP, detected with luciferase, serves as a proxy for viable cell number.)
Test [4] can be described thus: HUVEC growth inhibition – cell-based, human, primary screen (AID 575;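 active means viability at or below 30% in both replicate assays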;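 further: 100% = median of untreated cell wells with 0.1% DMSO on each plate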). As to conditions: HUVEC proliferation, CellTiter-Glo luminescence, 72 h; at 10 µM; stronger effect = lower value. Summed up: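 Test system: primary human umbilical vein endothelial cells; medium: endothelial basal medium with 2% FBS plus growth supplements; dosing: 10 µM compound only; times: 72 h treatment at 37 °C; signal: CTG luminescence; read-out: % viability relative to median vehicle-well signal on each plate; control set: vehicle and MePR control wells; plate: 384-well, collagen-coated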

Test [5] is described as follows: H69AR cell proliferation blockers – human, duplicate replicates, primary screen (AID 580;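 active means viability at or under a set limit in both replicates, limit being median viability minus 3 SD, cut at about 48% in these data, passing the limit was not always enough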;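 further: 100% = mean luminescence of untreated wells and 0% = no signal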). As to conditions: H69AR lung tumor cells viability, ATP luminescence, 72 h; at 10 µM; stronger effect = lower value.
Test [6] in a line: MRP1 drug-resistance reversers in H69AR cells – cell-based, doxorubicin co-treatment, pilot screen (AID 601;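 active means viability loss from added drug above about 55%, and viability with drug at most 40%, in both replicates, limit read from the data, passing the limit was not always enough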). The settings on record: CellTiter-Glo, 72 h, at 10 µM; for differential viability (reversal): stronger effect = higher value.
Test [7] in a line: yeast transport mutant growth inhibition pilot in 384-well plates, post-Golgi transport modulator project (AID 636; in the data active means inhibition above about 31%). The settings on record: absorbance 615 nm, about 18 h, stronger effect = higher value.
A short description of test [8]: growth suppression of yeast trafficking mutant, preliminary HTS, modulators of trafficking downstream of Golgi apparatus project, 1536-format plate, OD 615 nm (AID 637). The settings on record: yeast transport mutant growth, absorbance 615 nm, 18 h; stronger effect = higher value.
[9] abbreviates: H69AR cells + 2 uM doxorubicin, measured here: viability with 2 uM doxorubicin, stronger effect = lower value.
The mark [10] stands for this setting: H69AR cells, compound alone cytotoxicity.

The text below walks through data of PubChem BioAssay.

Calls of active or inactive are those of the source. Unless noted, no stated cut-off is given here; in the data, active means inhibition above about 30%; inactive means the rest.

Sequence of Receptor tyrosine-protein kinase erbB-2 (Homo sapiens) (P04626 whole entry, looked up): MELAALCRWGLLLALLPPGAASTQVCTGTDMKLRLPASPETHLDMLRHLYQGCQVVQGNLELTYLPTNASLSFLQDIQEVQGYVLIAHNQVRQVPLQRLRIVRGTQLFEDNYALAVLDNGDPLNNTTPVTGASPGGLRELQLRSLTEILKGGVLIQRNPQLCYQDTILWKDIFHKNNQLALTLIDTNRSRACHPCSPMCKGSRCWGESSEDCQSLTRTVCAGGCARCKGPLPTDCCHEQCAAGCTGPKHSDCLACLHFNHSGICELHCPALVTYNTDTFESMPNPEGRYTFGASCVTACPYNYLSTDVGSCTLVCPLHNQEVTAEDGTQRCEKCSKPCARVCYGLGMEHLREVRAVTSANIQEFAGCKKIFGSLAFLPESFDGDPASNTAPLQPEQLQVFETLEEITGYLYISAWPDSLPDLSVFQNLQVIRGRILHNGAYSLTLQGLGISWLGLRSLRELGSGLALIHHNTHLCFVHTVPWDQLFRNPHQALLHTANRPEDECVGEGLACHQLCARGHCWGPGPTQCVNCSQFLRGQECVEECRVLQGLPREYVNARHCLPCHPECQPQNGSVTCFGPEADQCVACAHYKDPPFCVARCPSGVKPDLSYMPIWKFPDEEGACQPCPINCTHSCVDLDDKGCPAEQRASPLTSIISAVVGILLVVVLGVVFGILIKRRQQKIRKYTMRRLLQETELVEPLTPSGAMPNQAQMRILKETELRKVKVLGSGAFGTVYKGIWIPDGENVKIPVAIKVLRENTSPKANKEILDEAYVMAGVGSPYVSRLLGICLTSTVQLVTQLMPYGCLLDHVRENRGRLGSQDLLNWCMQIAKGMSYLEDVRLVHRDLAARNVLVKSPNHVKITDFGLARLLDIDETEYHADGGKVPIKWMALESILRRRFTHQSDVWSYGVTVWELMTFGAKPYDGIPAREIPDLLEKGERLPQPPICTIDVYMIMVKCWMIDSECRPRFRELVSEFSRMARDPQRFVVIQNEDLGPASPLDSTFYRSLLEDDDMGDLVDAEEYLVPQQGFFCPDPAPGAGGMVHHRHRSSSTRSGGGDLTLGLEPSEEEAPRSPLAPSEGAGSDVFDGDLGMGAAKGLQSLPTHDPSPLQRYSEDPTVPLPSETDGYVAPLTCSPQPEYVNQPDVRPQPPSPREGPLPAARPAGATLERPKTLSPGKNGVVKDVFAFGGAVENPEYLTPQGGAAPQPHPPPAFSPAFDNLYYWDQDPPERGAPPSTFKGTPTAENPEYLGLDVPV

As to `CCOc1cc(N2CCOCC2)c(OCC)cc1NC(=O)CSc1cccc[n+]1[O-]`, the viability (commonly a read-out of living cells in per cent, often relative to untreated cells) is 128% in test [1]; 128% (inactive) in test [3]; 94% (inactive) in test [4]; 86.8% (inactive) in test [5]; 84.8% in test [6] (setting [9]); 86.8% in test [6] (setting [10]). In test [2], the Her2 level is 93% (inactive). The differential viability (reversal) in test [6] (H69AR cells + 2 uM doxorubicin) is 1.93% (inactive). The inhibition (usually the relative decrease from the control value, in per cent) was -5.26% (inactive) in test [7] and -4% (inactive) in test [8].

As to `Cc1cccc(C)c1NC(=O)N1CCN(C2CCCCC2)CC1`, the viability was 111% in test [1]; 111% (inactive) in test [3]; 109% (inactive) in test [4]; 104% (inactive) in test [5]; 91.6% in test [6] (setting [9]); 104% in test [6] (setting [10]). Also, the Her2 level in test [2] was 92.5% (inactive). Besides, in test [6] (H69AR cells + 2 uM doxorubicin), the differential viability (reversal) is 12.6% (inactive). Moreover, the inhibition in test [7] is -8.03% (inactive); in test [8], -2.55% (inactive).

For `COc1ccc2cc(C#N)c(SCC(=O)N3CCCC3)nc2c1`, the viability in test [1] is 97%; in test [3], 97% (inactive); in test [4] it was 90.4% (inactive); in test [5] it was 70.2% (inactive); in test [6] (setting [9]), 75.5%; in test [6] (setting [10]), 70.2%. In addition, the Her2 level in test [2] was 81% (inactive). Moreover, in test [6] (H69AR cells + 2 uM doxorubicin), the differential viability (reversal) is -5.28% (inactive). Also, the inhibition in test [7] is 0.95% (inactive); in test [8], -5.08% (inactive).

Consider `Cc1cccc(-n2c(Cc3cc(=O)[nH]c(=O)[nH]3)nnc2SCC(=O)NCc2ccco2)c1`, for which the viability was 99.5% in test [1]; 99.5% (inactive) in test [3]; 108% (inactive) in test [4]; 111% (inactive) in test [5]; 97.1% in test [6] (setting [9]); 111% in test [6] (setting [10]). Further, in test [2], the Her2 level is 89.5% (inactive). Besides, the differential viability (reversal) in test [6] (H69AR cells + 2 uM doxorubicin) is 13.9% (inactive). The inhibition is -7.07% (inactive) in test [7] and 4.19% (inactive) in test [8].

For the compound `COC(=O)c1ccc(N2C(=O)CC(N3CCN(C(=O)c4ccco4)CC3)C2=O)cc1` (stereo not given), the viability in test [1] is 86%; in test [3], 86% (inactive); in test [4], 85.9% (inactive); in test [5] it was 89.5% (inactive); in test [6] (setting [9]), 93.7%; in test [6] (setting [10]) it was 89.5%. Also, the Her2 level in test [2] was 89.5% (inactive). Besides, the differential viability (reversal) in test [6] (H69AR cells + 2 uM doxorubicin) was -4.23% (inactive). In addition, the inhibition in test [7] was -3.73% (inactive); in test [8] it was -2.95% (inactive).

For the compound `CCN(C(=O)c1cn(C)c(=O)c2cc(OC)c(OC)cc12)c1ccccc1C`, the viability in test [1] was 108%; in test [3] it was 108% (inactive); in test [4], 106% (inactive); in test [5], 98.2% (inactive); in test [6] (setting [9]), 91%; in test [6] (setting [10]) it was 98.2%. The Her2 level in test [2] is 75% (inactive). Further, the differential viability (reversal) in test [6] (H69AR cells + 2 uM doxorubicin) is 7.24% (inactive). Also, the inhibition in test [7] was -0.54% (inactive); in test [8] it was -1.43% (inactive).

As to `N#Cc1ccc(CSc2nnc(-c3cnccn3)o2)cc1`, the viability is 106% in test [1]; 106% (inactive) in test [3]; 93.8% (inactive) in test [4]; 106% (inactive) in test [5]; 82.5% in test [6] (setting [9]); 106% in test [6] (setting [10]). Moreover, the Her2 level in test [2] was 110% (inactive). In addition, in test [6] (H69AR cells + 2 uM doxorubicin), the differential viability (reversal) was 23.4% (inactive). The inhibition is -0.67% (inactive) in test [7] and -0.97% (inactive) in test [8].

On to `CN(C)S(=O)(=O)Nc1ccc(Br)cc1F`, for which the viability in test [1] is 108%; in test [3], 108% (inactive); in test [4] it was 86.9% (inactive); in test [5] it was 102% (inactive); in test [6] (setting [9]) it was 88.5%; in test [6] (setting [10]) it was 102%. The Her2 level in test [2] was 82.5% (inactive). In addition, in test [6] (H69AR cells + 2 uM doxorubicin), the differential viability (reversal) was 13.6% (inactive). In addition, the inhibition in test [7] was -5.2% (inactive); in test [8], -8.1% (inactive).

As to `c1cncc(-c2nnc3n2N=C(c2cccs2)CS3)c1`, the viability is 90.5% in test [1]; 90.5% (inactive) in test [3]; 78.2% (inactive) in test [4]; 92.5% (inactive) in test [5]; 88.5% in test [6] (setting [9]); 92.5% in test [6] (setting [10]). For the same compound, the Her2 level in test [2] is 73.5% (inactive). In test [6] (H69AR cells + 2 uM doxorubicin), the differential viability (reversal) is 4.06% (inactive). The inhibition in test [7] was -4.34% (inactive); in test [8], -0.83% (inactive).

Take `CCOC(=O)c1ccc(NC(=O)CSc2n[nH]c(-c3ccncc3)n2)cc1`: the viability was 87.5% in test [1]; 87.5% (inactive) in test [3]; 80% (inactive) in test [4]; 87.7% (inactive) in test [5]; 89.4% in test [6] (setting [9]); 87.7% in test [6] (setting [10]). Moreover, the Her2 level in test [2] is 102% (inactive). Further, in test [6] (H69AR cells + 2 uM doxorubicin), the differential viability (reversal) is -1.68% (inactive). Besides, the results for the inhibition in test [7] and in test [8] were -3.11% (inactive) and 1.27% (inactive), respectively.

For the compound `CCOC(=O)CNC(=O)C(Cc1ccccc1)NS(=O)(=O)c1ccc2c(c1)CCC(=O)N2` (stereo not given), the viability is 101% in test [1]; 101% (inactive) in test [3]; 92.8% (inactive) in test [4]; 90.7% (inactive) in test [5]; 91.7% in test [6] (setting [9]); 90.7% in test [6] (setting [10]). For the same compound, the Her2 level in test [2] was 114% (inactive). Besides, the differential viability (reversal) in test [6] (H69AR cells + 2 uM doxorubicin) was -0.925% (inactive). The results for the inhibition in test [7] and in test [8] were 1.84% (inactive) and -5.64% (inactive), respectively.

For `CC(=O)Oc1ccc(CCC(C)OC(C)=O)cc1` (stereo not given), the viability in test [1] was 101%; in test [3] it was 101% (inactive); in test [4], 93.2% (inactive); in test [5], 99.7% (inactive); in test [6] (setting [9]), 96.9%; in test [6] (setting [10]), 99.7%. Further, the Her2 level in test [2] was 92% (inactive). Besides, the differential viability (reversal) in test [6] (H69AR cells + 2 uM doxorubicin) was 2.78% (inactive). For the same compound, the inhibition in test [7] was -6.13% (inactive); in test [8], -1.13% (inactive).

With `c1ccc(CC2CCN(C(c3cccs3)c3nnnn3C3CCCC3)CC2)cc1` (stereo not given), the viability was 102% in test [1]; 102% (inactive) in test [3]; 91.9% (inactive) in test [4]; 93.4% (inactive) in test [5]; 93.7% in test [6] (setting [9]); 93.4% in test [6] (setting [10]). Besides, the Her2 level in test [2] is 128% (inactive). In addition, the differential viability (reversal) in test [6] (H69AR cells + 2 uM doxorubicin) is -0.24% (inactive). Further, the results for the inhibition in test [7] and in test [8] were 1.92% (inactive) and -0.63% (inactive), respectively.

Take `CN(C)S(=O)(=O)c1ccc(/C(O)=C2/C(=O)C(=O)N(CCN3CCCCC3)C2c2cccnc2)cc1` (stereo not given): the viability was 87% in test [1]; 87% (inactive) in test [3]; 92.1% (inactive) in test [4]; 87.3% (inactive) in test [5]; 90.7% in test [6] (setting [9]); 87.3% in test [6] (setting [10]). In addition, the Her2 level in test [2] is 166% (inactive). The differential viability (reversal) in test [6] (H69AR cells + 2 uM doxorubicin) was -3.39% (inactive). Besides, the results for the inhibition in test [7] and in test [8] were 6.54% (inactive) and 11.3% (inactive), respectively.
